EWS-Fli inh: inhibitors of EWS/Fli oncoprotein transcriptional activity; A673 NR0B1-luciferase reporter, viability-normalised; AID 651661; inhibition, % at 12.6 µM; 350,000 compounds, 0.67% hits;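 active = mean inhibition of at least 50% after viability correction, with every replicate also passing that limit; inconclusive = mean reaches 50% but only one of two replicates passes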;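 also: firefly luciferase signal divided by Alamar Blue viability fluorescence both relative to DMSO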
AF4-AF9 inh: MLL-AF4/AF9 protein interaction inhibition | P42568 | AlphaScreen, biotin-AF4 peptide binding to FLAG-AF9 | inhibition, % at 10 µM | 350,000 compounds, 0.47% hits;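 active = every replicate reaching a set inhibition limit, whatever the replicate mean, cut at about 25% in these data; inconclusive = mean inhibition reaches that limit but some replicates miss it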;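 also: 0% = plate neutral control median and 100% = total signal loss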
Target sequence (P42568 whole entry, looked up): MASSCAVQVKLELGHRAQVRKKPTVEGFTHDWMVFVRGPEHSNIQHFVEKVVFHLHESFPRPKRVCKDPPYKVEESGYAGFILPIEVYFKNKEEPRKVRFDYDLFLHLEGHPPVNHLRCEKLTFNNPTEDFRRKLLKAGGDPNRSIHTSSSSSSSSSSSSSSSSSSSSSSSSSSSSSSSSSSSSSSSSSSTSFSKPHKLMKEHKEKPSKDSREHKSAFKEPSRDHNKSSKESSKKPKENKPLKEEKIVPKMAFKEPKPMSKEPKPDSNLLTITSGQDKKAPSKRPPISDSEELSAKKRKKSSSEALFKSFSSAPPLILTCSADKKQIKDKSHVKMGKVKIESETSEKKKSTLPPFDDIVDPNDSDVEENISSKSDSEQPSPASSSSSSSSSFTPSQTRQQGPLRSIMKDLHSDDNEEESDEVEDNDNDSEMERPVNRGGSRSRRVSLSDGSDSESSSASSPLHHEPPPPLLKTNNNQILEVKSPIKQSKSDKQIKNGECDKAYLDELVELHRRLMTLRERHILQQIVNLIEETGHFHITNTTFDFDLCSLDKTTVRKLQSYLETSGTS
PAX8 reporter: PAX8 transcriptional activity inhibition; RMG-I TPO-luciferase reporter, SteadyGlo, 24 h; inhibition, % at 12.6 µM; 360,000 compounds, 1.2% hits; AID 652154;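 active = mean replicate inhibition at least 60% with every replicate also reaching 60%; inconclusive = only one of the two criteria is met; inactive = mean below 60% and not all replicates reaching 60%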;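 also: luciferase light reporting Pax8 driven TPO promoter activity; plate controls were median of neutral control wells for no effect and mitoxantrone controls for full effect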
Env fusion inh: inhibitors of HIV Env-mediated cell fusion. HeLa-JRFL Env/CEM21 cell fusion, luciferase. inhibition, % at 12.3 µM. 360,000 compounds, 1.1% hits. AID 651610;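 active = mean replicate inhibition score of at least 50 and every replicate individually at or above 50; inconclusive = only one of the two criteria met; inactive = mean below 50 and not all replicates reaching 50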;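 also: 0% = plate neutral controls and 100% = maraviroc near 300 nM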
Glyco luc inh: blocks N-linked glycosylation in D54 reporter cells; D54 ERlucT glycosylation luciferase reporter, 24 h; percent of 100 nM tunicamycin response; reporter increase, % at 12.5 µM; 360,000 compounds, 0.23% hits;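 active = mean luciferase reporter signal, scaled so untreated is 0 and the glycosylation-blocking control 100, at or above a set limit in every replicate; inconclusive = mean reaches the limit but not every replicate does; inactive = mean below the limit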;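 also: luciferase carries N-glycosylation sites so blocking glycosylation raises the light; 0% = median of neutral control wells and 100% = median of 100 nM tunicamycin wells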
FN deposition inh: fibronectin deposition inhibition. AH1F fibroblasts, Alexa488-fibronectin deposition fluorescence, overnight. inhibition, % at 12.6 µM. 350,000 compounds, 0.086% hits. AID 743247;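 active = mean inhibition across replicates of 30% or more, regardless of how many single replicates reach that level; inconclusive = mean under 30% yet at least half of replicates reach 30%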;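 also: positive control wells lacked labelled fibronectin entirely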
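Assay system: AH1F fibroblasts / Quantity: 10000 cells per well / Medium: DMEM plus 2% serum, read in PBS / Reagent: labelled fibronectin 24 nM / Dosing: single dose, pinned / Times: 1 h cell attachment, overnight exposure to compound and label / Signal: fluorescence, ex 485 nm, em 525 nm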
The depositor's hits bear a star; i = inactive; ? = inconclusive; · = no result shown; ! = not confirmed by another sample; [ ] = remark or other dose. Hits are enriched below; roughly 2.5% of the tested compounds scored in any of these assays.

SMILES	EWS-Fli inh	AF4-AF9 inh	PAX8 reporter	Env fusion inh	Glyco luc inh	FN deposition inh
COC(=O)CN1C(=S)N(c2ccc(Cl)cc2)C(=O)C1CC(=O)Nc1ccccc1 (stereo not drawn)	4.3	0.3	14.5	3.8	3.9	-1.8
C[C@H]1CN([C@@H](C)CO)C(=O)c2cccc(NC(=O)Nc3ccccc3)c2O[C@@H]1CN(C)Cc1ccc(-c2ccccc2)cc1	-10.2	1.9	-28.8	12.3[16.7 µM]	·	·
COc1ccc2c3c(n(C)c2c1)[C@@H](CO)N(C(=O)CN(C)C)CC31CCN(Cc2cccnc2)CC1	0.6	0.7	·	·	·	·
O=C(C[C@H]1C[C@H]2c3cc(NC(=O)Nc4ccccc4)ccc3O[C@H]2[C@H](CO)O1)NCc1ccccn1	-4.7	-2.3	11.0	1.2[16.7 µM]	·	-6.3
O=C(c1cccc([N+](=O)[O-])c1)N1CCN(c2cccc(Cl)c2)CC1	·	·	38.1	-217.0	19.9	9.0
COc1ccc2c(c1)c1ncn(CCN3CCCC3)c(=O)c1n2C	·	·	·	25.7	2.0	-14.8
Cn1nnnc1Sc1ncnc2scc(-c3ccccc3Cl)c12	16.9	-21.4	91.4*	38.8	-3.7	15.1
O=C(CCCN1C(=O)/C(=C\c2ccccc2)SC1=S)Nc1cccc(C(=O)O)c1	1.4	2.4	14.8	4.2	1.6	1.5
C[C@H](CO)N1C[C@H](C)[C@H](CN(C)C(=O)Nc2cc(F)ccc2F)Oc2cc(/C=C/c3ccccc3)ccc2S1(=O)=O	19.1	1.1	65.3*	33.1[16.7 µM]	·	19.4
C[C@H](CO)N1C[C@H](C)[C@@H](CN(C)C(=O)NC2CCCCC2)Oc2c(NS(=O)(=O)c3ccc(Cl)cc3)cccc2C1=O	-1.4	-3.3	-8.6	·	·	-13.0
CCOC(=O)c1c(NC(=O)C2CCCN2S(=O)(=O)c2cccc3nsnc23)sc(C)c1C (stereo not drawn)	18.7	5.2	-16.3	63.6*	-4.4	4.6
CC(=O)N(C)C[C@@H]1Oc2cc(-c3ccccc3C)ccc2S(=O)(=O)N([C@@H](C)CO)C[C@@H]1C	-5.8	-1.8	·	38.5[16.7 µM]	·	·
COc1ccc([C@H]2CC(=O)C=C(c3cccc(C(C)C)c3)C2)cc1OC	20.6	4.6	35.3	63.0*	-6.9	1.1
COc1ccc(N2CCN(CC(O)COC(c3ccccc3)c3ccccc3)CC2)cc1 (stereo not drawn)	14.7	16.0	7.8	7.6	-3.1	-1.4
C[C@H](CO)N1C[C@H](C)[C@H](CN(C)S(=O)(=O)c2cccs2)Oc2ccc(NC(=O)Nc3cccc4ccccc34)cc2CC1=O	4.1	·	15.9	75.3*[16.7 µM]	·	·
COCC(=O)Nc1ccc2c(c1)OC[C@H](C)N(C(=O)C1CCCC1)C[C@H](C)[C@@H](OC)CN(C)C2=O	-11.5	·	0.9	-9.2[16.7 µM]	·	6.4
CC(C)CNC(=O)[C@@H]1c2ccccc2C(=O)N(CC23CC4CC(CC(C4)C2)C3)[C@H]1c1ccc(CO)cc1	-4.6	-9.0	-6.4	60.7*[16.7 µM]	·	·
COc1ccc2sc3cccc(NCCN(C)C)c3c(=O)c2c1	-25.2	19.3	-38.0	13.4	139.7*	0.9
CNC(=O)C[C@H]1C(=O)N(c2ccc(OC)cc2)C[C@@H]1C	-4.5	-1.0	7.5	6.7	-0.1	6.8
CC(=O)N1CCN(C(C)=O)c2ccccc21	-6.5	36.3*	·	-5.1	1.7	1.7
CCN(CC)c1ccc2nc3ccccc3[n+](CC)c2c1	·	·	·	·	-6.3	·
C/C=C/c1ccc([C@H]2[C@@H](CO)N(CC3CC3)C23CN(S(C)(=O)=O)C3)cc1	-2.4	1.9	6.2	·	·	·
Cc1ccc(S(=O)(=O)Nc2cccc3cccnc23)c([N+](=O)[O-])c1	6.6	-0.6	71.0*	-25.8	-5.5	34.5*
O=C(/C=C/c1c[nH]c2ccccc12)c1cccc2ccccc12	·	5.0	-11.6	-5.0	29.7*	-1.1
C[C@@H]1CN([C@H](C)CO)C(=O)c2cc(NC(=O)Nc3cccc4ccccc34)ccc2O[C@@H]1CN(C)C(=O)Nc1cccc2ccccc12	5.7	-1.4	78.1*	20.6[16.7 µM]	·	·
SMILES	EWS-Fli inh	AF4-AF9 inh	PAX8 reporter	Env fusion inh	Glyco luc inh	FN deposition inh
C[C@@H]1CN([C@@H](C)CO)C(=O)c2c(c3ccccc3n2C)-c2ccccc2CO[C@@H]1CN(C)S(=O)(=O)c1ccc(C(F)(F)F)cc1	8.6	2.4	96.8*	·	·	5.6
CCCN(CCC)c1nc(-c2ccccn2)nc2ccccc12	41.5	-19.2	59.8	71.3*	11.5	-4.5
C[C@H]1CCCCO[C@H](CN(C)S(=O)(=O)c2ccc(Cl)cc2)[C@@H](C)CN([C@@H](C)CO)C(=O)c2cc(NS(=O)(=O)c3ccc(F)cc3)ccc2O1	13.6	-2.2	86.3*	5.9[16.7 µM]	·	-7.0
CCOC(=O)N1C(=O)[C@@](c2ccc(Cl)cc2)(C(C)C)N1C(=O)OCC	10.5	2.2	68.9*	-23.6	-4.4	-15.1
COc1ccc(N(C(=O)Cc2cccs2)C(C(=O)NC2CCCC2)c2ccncc2)cc1 (stereo not drawn)	3.8	-0.3	20.6	9.8	-0.8	3.0
C[C@@H]1CN([C@H](C)CO)C(=O)c2cc(NC(=O)Cc3cn(C)c4ccccc34)ccc2O[C@H]1CN(C)C(=O)Nc1ccc(F)cc1	9.0	3.6	26.3	·	·	-23.1
Cc1ccc(Nc2nc(N)nc(CN3CCN(Cc4ccc5c(c4)OCO5)CC3)n2)cc1Cl	·	·	·	69.0*	0.8	·
COc1ccc(N2CCn3c2nc2c3c(=O)n(CCCc3ccccc3)c(=O)n2C)c(OC)c1	·	·	32.9	73.3*	-5.6	1.0
CCCNC(=O)N1CCC2(CC1)CN(Cc1cccc(F)c1)[C@H](CO)c1[nH]c3cc(OC)ccc3c12	12.1	-0.4	·	-178.9[16.7 µM]	·	·
NCC[C@@H]1CC[C@@H](NC(=O)CCN2CCCCC2)[C@H](CO)O1	-8.9	19.4	-5.1	0.8[16.7 µM]	·	-2.3
CC(=O)Nc1cccc(-c2cn3ccc(C)cc3n2)c1	-113.0	1.1	-180.0	-38.6	-6.3	3.4
COc1ccc2c3c(n(C)c2c1)[C@@H](CO)N(Cc1ccccc1)CC31CCN(C)CC1	-2.3	8.3	·	·	·	·
COc1ccccc1Oc1ccc(S(=O)(=O)N2CCCCC2C)cc1 (stereo not drawn)	-9.6	1.4	-3.8	-0.7	1.7	-4.6
COc1ccccc1C(=O)N1CCN(C(=O)c2oc3ccc(C)cc3c2C)CC1	·	-2.4	8.8	65.9*	-0.8	1.0
CN(C)S(=O)(=O)c1cccc(NC(=O)COc2ccc(C(=O)c3ccccc3)cc2)c1	34.6	2.0	3.6	36.0	11.5	6.6
Cn1c(=O)c([N+](=O)[O-])c(Cl)c2ccccc21	61.0*	-7.4	101.4*	-95.3	?	-1.9
CC(C)[C@H](NC(=O)c1ccco1)C(=O)NC12CC3CC(CC(C3)C1)C2	-1.5	-1.7	0.0	57.6*	1.2	-33.6
COc1ccc(NS(=O)(=O)c2cc([N+](=O)[O-])ccc2N/N=C/c2c(C)[nH]c3ccccc23)cc1	17.4	5.2	-1.3	-48.1	-1.5	-5.8
CN(C)C(=O)c1ccc(-c2ccc(C3[C@@H]4CN(C(=O)C5CCCC5)C[C@H]3N4)cc2)cc1 (stereo partly drawn)	-1.8	-1.0	·	·	·	6.8
CC(C)CNC(=O)c1cc(-c2ccco2)on1	-76.0	-4.7	·	·	4.7	·
